Measured values: ChEMBL document CHEMBL2375304, “Synthesis and anticancer activity of novel 2-pyridyl hexahyrocyclooctathieno[2,3-d]pyrimidine derivatives” (2013)

Experiments:
Assay type in all cases: functional
SNB-75 = test: Growth inhibition of human SNB75 cells after 48 hrs by Sulforhodamine B assay; details: SNB-75, 48 h
Method in brief: (§1)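 Cells were preincubated 24 h at 37 °C, 5% CO2, and a time-zero plate was TCA-fixed. Five concentrations were made by serial dilution from a DMSO stock (400-fold the top concentration) and incubated 48 h. Adherent cells were fixed with 10% final TCA and suspension cells with 16%. Plates were stained with 0.4% SRB and read at 515 nm. GI50 is the concentration giving 50% reduction in net protein increase versus control.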

RPMI-8226 = test: Growth inhibition of human RPMI8226 cells after 48 hrs by Sulforhodamine B assay; details: RPMI-8226, 48 h; method in brief: as §1
MCF7 = test: Growth inhibition of human MCF7 cells after 48 hrs by Sulforhodamine B assay; details: MCF7, 48 h
Method in brief: (§2)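 Five-concentration SRB assay using 10-fold or ½-log serial dilutions from a DMSO stock. Exposure is 48 h at 37 °C in 5% CO2 after 24 h preincubation. TCA fixation is followed by SRB staining and a reading at 515 nm. Percentage growth is computed from time-zero, control and treated absorbances. GI50 is the concentration where [(Ti−Tz)/(C−Tz)]×100 = 50, read from the plot against log concentration.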

SN12C = test: Growth inhibition of human SN12C cells after 48 hrs by Sulforhodamine B assay; method in brief: as §1
SK-MEL-5 = test: Growth inhibition of human SK-MEL-5 cells after 48 hrs by Sulforhodamine B assay; details: SK-MEL-5, 48 h; method in brief: as §1
K562 = test: Growth inhibition of human K562 cells after 48 hrs by Sulforhodamine B assay; details: K562, 48 h; method in brief: as §2
NCI-H522 = test: Growth inhibition of human NCI-H522 cells after 48 hrs by Sulforhodamine B assay; details: NCI-H522, 48 h; method in brief: as §1
A498 = test: Growth inhibition of human A498 cells after 48 hrs by Sulforhodamine B assay; details: A498, 48 h; method in brief: as §2
SF-539 = test: Growth inhibition of human SF539 cells after 48 hrs by Sulforhodamine B assay; details: SF-539, 48 h; method in brief: as §1
LOX IMVI = test: Growth inhibition of human LOXIMVI cells after 48 hrs by Sulforhodamine B assay; method in brief: as §2
[1] = Growth inhibition of human HCC2998 cells after 48 hrs by Sulforhodamine B assay; details: HCC 2998, 48 h; method in brief: as §2
UACC-257 = test: Growth inhibition of human UACC257 cells after 48 hrs by Sulforhodamine B assay; details: UACC-257, 48 h
Method in brief: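 Five-concentration stage in the […]-cell-line panel, using 10-fold or ½-log serial dilutions made from a DMSO stock (400-fold). Cells were preincubated 24 h at 37 °C, then drug-exposed 48 h. A time-zero plate was fixed with TCA at dosing, adherent cells were fixed with cold TCA (10% final), and protein was stained with SRB, absorbance 515 nm. GI50 was where [(Ti−Tz)/(C−Tz)]×100 = 50, from the percent growth vs log concentration plot, expressed as log10 GI50.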

PC-3 = test: Growth inhibition of human PC3 cells after 48 hrs by Sulforhodamine B assay; details: PC-3, 48 h; method in brief: as §1
RXF 393 = test: Growth inhibition of human RXF393 cells after 48 hrs by Sulforhodamine B assay; details: RXF 393, 48 h; method in brief: as §1
SF-268 = test: Growth inhibition of human SF268 cells after 48 hrs by Sulforhodamine B assay; details: SF-268, 48 h; method in brief: as §1
DU-145 [2] = test: Growth inhibition of human DU145 cells after 48 hrs by Sulforhodamine B assay; details: DU-145, 48 h; method in brief: as §2
MDA-MB-435 = test: Growth inhibition of human MDA-MB-435 cells at 10^-5 M after 48 hrs by Sulforhodamine B assay relative to control; details: MDA-MB-435, 48 h, read-out: GI
Method in brief: (§3)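 Single-dose screen at 10⁻⁵ M. Cells are preincubated 24 h at 37 °C in 5% CO2, then exposed to the compound, diluted from a DMSO stock into medium with gentamicin, for 48 h. Adherent cells are fixed with cold TCA (final 10%) and suspension cells with TCA (final 16%). Cells are stained with 0.4% SRB in 1% acetic acid and bound dye is read at 515 nm. Percent growth inhibition is taken against control wells and time-zero plates.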

A549 = test: Growth inhibition of human A549/ATCC cells at 10^-5 M after 48 hrs by Sulforhodamine B assay relative to control; details: A549, 48 h, read-out: GI; method in brief: as §3
NCI-H322M = test: Growth inhibition of human NCI-H322M cells at 10^-5 M after 48 hrs by Sulforhodamine B assay relative to control; details: read-out: GI
Method in brief: (§4)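 Single-dose primary screen at 10⁻⁵ M across 49 lines. Cells were plated 24 h beforehand, with a TCA-fixed time-zero plate, then exposed 48 h at 37 °C, 5% CO2. Cells were fixed with cold TCA, stained with SRB and read at 515 nm. Percent growth was calculated against time-zero and untreated-control absorbances.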

HOP-62 = test: Growth inhibition of human HOP62 cells at 10^-5 M after 48 hrs by Sulforhodamine B assay relative to control; details: HOP-62, 48 h, read-out: GI; method in brief: as §3
BT-549 = test: Growth inhibition of human BT549 cells at 10^-5 M after 48 hrs by Sulforhodamine B assay relative to control; details: BT-549, 48 h, read-out: GI; method in brief: as §3
OVCAR-3 = test: Growth inhibition of human OVCAR3 cells at 10^-5 M after 48 hrs by Sulforhodamine B assay relative to control; details: OVCAR-3, 48 h, read-out: GI; method in brief: as §4
MOLT-4 = test: Growth inhibition of human MOLT4 cells at 10^-5 M after 48 hrs by Sulforhodamine B assay relative to control; details: MOLT-4, 48 h, read-out: GI; method in brief: as §4
DU-145 [3] = test: Growth inhibition of human DU145 cells at 10^-5 M after 48 hrs by Sulforhodamine B assay relative to control; details: DU-145, 48 h, read-out: GI; method in brief: as §3
OVCAR-4 = test: Growth inhibition of human OVCAR4 cells at 10^-5 M after 48 hrs by Sulforhodamine B assay relative to control; details: OVCAR-4, 48 h, read-out: GI; method in brief: as §4
SK-OV-3 = test: Growth inhibition of human SKOV3 cells at 10^-5 M after 48 hrs by Sulforhodamine B assay relative to control; details: SK-OV-3, 48 h, read-out: GI; method in brief: as §4
CAKI-1 = test: Growth inhibition of human CAKI-1 cells at 10^-5 M after 48 hrs by Sulforhodamine B assay relative to control; details: CAKI-1, 48 h, read-out: GI; method in brief: as §3
CCRF-CEM = test: Growth inhibition of human CCRF-CEM cells at 10^-5 M after 48 hrs by Sulforhodamine B assay relative to control; details: read-out: GI; method in brief: as §3
IGROV-1 = test: Growth inhibition of human IGROV1 cells at 10^-5 M after 48 hrs by Sulforhodamine B assay relative to control; details: IGROV-1, 48 h, read-out: GI; method in brief: as §3
M14 = test: Growth inhibition of human M14 cells at 10^-5 M after 48 hrs by Sulforhodamine B assay relative to control; details: M14, 48 h, read-out: GI; method in brief: as §3

Structure (SMILES) | GI50 (SNB-75) [µM] | GI50 (RPMI-8226) [µM] | GI50 (MCF7) [µM] | GI50 (SN12C) [µM] | GI50 (SK-MEL-5) [µM] | GI50 (K562) [µM] | GI50 (NCI-H522) [µM] | GI50 (A498) [µM] | GI50 (SF-539) [µM] | GI50 (LOX IMVI) [µM] | GI50 [1] [µM] | GI50 (UACC-257) [µM] | GI50 (PC-3) [µM] | GI50 (RXF 393) [µM] | GI50 (SF-268) [µM] | GI50 (DU-145 [2]) [µM] | inhibition of growth at 10 µM (MDA-MB-435) [%] | inhibition of growth at 10 µM (NCI-H322M) [%] | inhibition of growth at 10 µM (HOP-62) [%] | inhibition of growth at 10 µM (BT-549) [%] | further results
O=c1[nH]c(-c2ccncc2)nc2sc3c(c12)CCCCCC3 | 2.69 | > 100 | > 100 | > 100 | > 100 | > 100 | > 100 | > 100 | > 100 | > 100 | > 100 | > 100 | > 100 | > 100 | > 100 | > 100 |  |  |  |  | 
c1ccc(-c2nc(N3CCOCC3)c3c4c(sc3n2)CCCCCC4)nc1 | 7.08 | 2.14 | 3.02 | 5.01 | 2 | 3.47 | 5.89 | 1.66 | 12.9 | 5.25 | 6.92 | 11 | 2.69 | 8.32 | 8.91 | 6.92 |  |  |  |  | 
c1cc(-c2nc(N3CCOCC3)c3c4c(sc3n2)CCCCCC4)ccn1 |  |  |  |  |  |  |  |  |  |  |  |  |  |  |  |  | 0.03 | -14.3 | 1.14 | -20.4 | inhibition of growth at 10 µM (A549): 24.9%; inhibition of growth at 10 µM (OVCAR-3): 15.4%; inhibition of growth at 10 µM (MOLT-4): 24.5%; inhibition of growth at 10 µM (DU-145 [3]): 1.4%; inhibition of growth at 10 µM (OVCAR-4): 22.7%; inhibition of growth at 10 µM (SK-OV-3): 0.61%; inhibition of growth at 10 µM (CAKI-1): 15.8%; inhibition of growth at 10 µM (CCRF-CEM): 2.07%; inhibition of growth at 10 µM (IGROV-1): 1.53%; inhibition of growth at 10 µM (M14): -15.4%
COc1ccc(N2CCN(c3nc(-c4ccncc4)nc4sc5c(c34)CCCCCC5)CC2)cc1 |  |  |  |  |  |  |  |  |  |  |  |  |  |  |  |  | 4.86 | -7.78 | 0.29 | -17.1 | inhibition of growth at 10 µM (OVCAR-3): 9.75%; inhibition of growth at 10 µM (MOLT-4): 16.1%; inhibition of growth at 10 µM (DU-145 [3]): 2.73%; inhibition of growth at 10 µM (OVCAR-4): 11.1%; inhibition of growth at 10 µM (SK-OV-3): 0.84%; inhibition of growth at 10 µM (CAKI-1): 28.8%; inhibition of growth at 10 µM (IGROV-1): 3.43%; inhibition of growth at 10 µM (M14): -0.58%
NNc1nc(-c2ccccn2)nc2sc3c(c12)CCCCCC3 | 12.6 | 3.24 | 3.8 | 6.31 | 3.16 | 3.8 | 12 | 1.86 | 11 | 6.17 | 8.32 | 6.61 | 3.98 | 6.76 | 7.24 | 9.55 |  |  |  |  | 
c1ccc(N2CCN(c3nc(-c4ccncc4)nc4sc5c(c34)CCCCCC5)CC2)cc1 |  |  |  |  |  |  |  |  |  |  |  |  |  |  |  |  | 2.52 | -2.96 | -5.44 | -14.1 | inhibition of growth at 10 µM (A549): -0.56%; inhibition of growth at 10 µM (OVCAR-3): 7.59%; inhibition of growth at 10 µM (MOLT-4): 4.82%; inhibition of growth at 10 µM (DU-145 [3]): -4.95%; inhibition of growth at 10 µM (OVCAR-4): 0.34%; inhibition of growth at 10 µM (SK-OV-3): 1.97%; inhibition of growth at 10 µM (CAKI-1): 8.66%; inhibition of growth at 10 µM (IGROV-1): 0.86%; inhibition of growth at 10 µM (M14): -8.43%
COc1ccc(N2CCN(c3nc(-c4ccccn4)nc4sc5c(c34)CCCCCC5)CC2)cc1 | 26.3 | 3.72 | 3.16 | 6.03 | 2.82 | 4.17 | 18.6 | 3.31 | 67.6 | 6.31 | 10.2 | 7.24 | 3.31 | > 100 | > 100 | 28.2 |  |  |  |  | 
CN1CCN(c2nc(-c3ccncc3)nc3sc4c(c23)CCCCCC4)CC1 | 1.38 | 8.32 | 6.61 | 5.62 | 7.94 | 3.55 | 12 | 1.05 | 8.32 | 8.32 | 3.89 | 10.7 | 4.68 | 4.07 | 5.37 | 12.6 |  |  |  |  | 
O=c1[nH]c(-c2ccccn2)nc2sc3c(c12)CCCCCC3 | 85.1 | 3.63 | 2.45 | 6.31 | 2.95 | 1 | > 100 | 1.32 | 7.76 | 1.1 | 26.3 | > 100 | 4.07 | 7.41 | 8.71 | 6.76 |  |  |  |  | 
